The source made the active and inactive calls. The calls are words filed in the database; no cut-off is given here.
How the values were obtained:
RAW264.7 [1] = assay: Antiinflammatory activity in mouse RAW264.7 cells assessed as reduction in LPS-induced TNF-alpha production at 1 pM to 100 nM incubated for 2 hrs prior to LPS challenge measured after 8 hrs by ELISA; type: functional, cell-based
Procedure, shortened: (§1)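 RAW 264.7 macrophages were plated at 1×10^5 per well, grown overnight and washed with PBS. Compounds in water (final 1 pM-100 nM, medium with 2% FCS) were added 2 h at 37 °C before E. coli 0111:B4 LPS, 2.5 µg/mL. TNF-α was sampled at 8 h; IL-6 and nitrite (Griess) at 24 h. ELISA was used for cytokines. Values are % of the LPS + medium value in each experiment. Budesonide was the reference. 2-3 experiments, 6 wells per concentration.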

RAW264.7 [2] = assay: Cytoprotective activity against H2O2-induced oxidative stress in mouse RAW264.7 cells assessed as decrease in LDH release at 1 pM incubated for 2 hrs prior to H2O2 addition by colorimetric assay relative to control; type: functional; set-up: scale not given: the % may be the effect or the level left
Procedure, shortened: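 RAW 264.7 cells were seeded and pretreated with compound before H2O2 100 µM, in serum-free medium. Collected medium was centrifuged and incubated with reaction mix 30 min at room temperature. LDH was measured as NADH formation by colorimetric read at 490 nm. n = 8-10 replicates per concentration.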

RAW264.7 [3] = assay: Antiinflammatory activity in mouse RAW264.7 cells assessed as reduction in LPS-induced nitric oxide production at 1 pM to 100 nM incubated for 2 hrs prior to LPS challenge measured after 24 hrs by Griess assay; type: functional, cell-based; procedure, shortened: as §1
RAW264.7 [4] = assay: Antiinflammatory activity in mouse RAW264.7 cells assessed as reduction in LPS-induced nitric oxide production at 100 pM incubated for 2 hrs prior to LPS challenge measured after 24 hrs by Griess assay; type: functional; procedure, shortened: as §1
RAW264.7 [5] = assay: Cytoprotective activity against H2O2-induced oxidative stress in mouse RAW264.7 cells assessed as decrease in caspase-3 activity at 1 pM incubated for 4 hrs prior to H2O2 addition measured after 90 mins by caspase-GloR reagent-based luminescence assay relative to control; type: functional
Procedure, shortened: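 RAW 264.7 macrophages were pretreated with compound (1 pM or 1 nM) 4 h before H2O2 100 µM. Medium was replaced with fresh DMEM after 90 min and plates were incubated overnight. Caspase-Glo 3/7 reagent was added and luminescence read after 30 min at room temperature. Mean ± SD, 4-6 replicates.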

RAW264.7 [6] = assay: Antiinflammatory activity in mouse RAW264.7 cells assessed as reduction in LPS-induced nitric oxide production at 1 nM incubated for 2 hrs prior to LPS challenge measured after 24 hrs by Griess assay; type: functional; procedure, shortened: as §1
RAW264.7 [7] = assay: Antiinflammatory activity in mouse RAW264.7 cells assessed as reduction in LPS-induced TNF-alpha production at 1 nM incubated for 2 hrs prior to LPS challenge measured after 8 hrs by ELISA; type: functional; procedure, shortened: as §1
RAW264.7 [8] = assay: Cytoprotective activity against H2O2-induced oxidative stress in mouse RAW264.7 cells assessed as decrease in LDH release at 1 pM incubated for 2 hrs prior to H2O2 addition by colorimetric assay relative to control; set-up: scale not given: the % may be the effect or the level left
RAW264.7 [9] = assay: Antiinflammatory activity in mouse RAW264.7 cells assessed as reduction in LPS-induced IL-6 production at 100 pM incubated for 2 hrs prior to LPS challenge measured after 24 hrs by ELISA; type: functional; procedure, shortened: as §1
RAW264.7 [10] = assay: Cytoprotective activity against H2O2-induced oxidative stress in mouse RAW264.7 cells assessed as cell viability at 1 nM incubated for 2 hrs prior to H2O2 addition measured after 24 hrs by MTT assay (reference value: 68 to 72.8%); type: functional; details: read-out: Activity
RAW264.7 [11] = assay: Antiinflammatory activity in mouse RAW264.7 cells assessed as reduction in LPS-induced IL-6 production at 1 nM incubated for 2 hrs prior to LPS challenge measured after 24 hrs by ELISA; type: functional; procedure, shortened: as §1
RAW264.7 [12] = assay: Antiinflammatory activity in mouse RAW264.7 cells assessed as reduction in LPS-induced TNF-alpha production at 100 pM incubated for 2 hrs prior to LPS challenge measured after 8 hrs by ELISA; type: functional; procedure, shortened: as §1
Mus musculus [13] = assay: Antiinflammatory activity in Balb/C mouse assessed as reduction in LPS-induced IL6 production in plasma at 0.1 to 10 umol/kg, sc administered LPS 15 mins post compound treatment measured after 4 hrs by ELISA; type: functional, organism-based
Procedure, shortened: (§2)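 Male Balb/C mice, 7-8 weeks old, given compound sc (0.1, 1 or 10 µmoles/kg) or saline. LPS 10 mg/kg was given ip 15 min later, and mice were killed 4 h after that. Spleens were homogenized in PBS with protease inhibitor and centrifuged at 14,000 g, 4 °C. Cytokines in plasma and tissue supernatants were measured by ELISA, with protein by BCA. Dexamethasone 5.6 µmoles/kg was the reference. n = 8-10 mice per treatment.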

Mus musculus [14] = assay: Antiinflammatory activity in Balb/C mouse assessed as reduction in LPS-induced IL6 production in spleen at 0.1 to 10 umol/kg, sc administered LPS 15 mins post compound treatment measured after 4 hrs by ELISA; type: functional, organism-based; procedure, shortened: as §2
RAW264.7 [15] = assay: Cytoprotective activity against H2O2-induced oxidative stress in mouse RAW264.7 cells assessed as cell viability at 1 pM incubated for 2 hrs prior to H2O2 addition measured after 24 hrs by MTT assay (reference value: 68 to 72.8%); type: functional; details: read-out: Activity
Mus musculus [16] = assay: Antiinflammatory activity in Balb/C mouse assessed as reduction in LPS-induced IL6 production in liver at 0.1 to 10 umol/kg, sc administered LPS 15 mins post compound treatment measured after 4 hrs by ELISA; type: functional, organism-based
Mus musculus [17] = assay: Acute toxicity in Balb/C mouse assessed as change in body weight at 100 umol/kg, sc measured over 72 hrs; type: organism-based; details: in vivo
Procedure, shortened: (§3)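 Male Balb/C mice, 24-28 g, groups of 3; single sc injection of compound at 100 μmoles/kg or saline (1 mL/100 g). Food and water intake, body weight and general activity monitored over 72 h against saline-injected animals.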

[18] = Cytotoxicity against mouse RAW264.7 cells assessed as cell viability at 10^-10 M after 24 hrs by MTT assay relative to control; type: cell-based; details: read-out: Activity
Procedure, shortened: (§4)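 RAW 264.7 cells, seeded at 1×10^4 cells/mL and incubated 24 h, were exposed to compound from 1 pM to 100 nM. Viability was read by MTT (final 0.5 mg/mL, 1 h at 37 °C), with formazan dissolved in DMSO and OD at 570 nm. Results are compared with medium-only cells.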

[19] = Cytotoxicity against mouse RAW264.7 cells assessed as cell viability at 10^-11 M after 24 hrs by MTT assay relative to control; type: cell-based; details: read-out: Activity; procedure, shortened: as §4
Mus musculus [20] = assay: Acute toxicity in Balb/C mouse assessed as change in activity at 100 umol/kg, sc measured over 72 hrs; type: organism-based; details: in vivo; procedure, shortened: as §3
Mus musculus [21] = assay: Acute toxicity in Balb/C mouse assessed as change in water intake at 100 umol/kg, sc measured over 72 hrs; type: organism-based; details: in vivo; procedure, shortened: as §3
[22] = Cytotoxicity against mouse RAW264.7 cells assessed as cell viability at 10^-7 M after 24 hrs by MTT assay relative to control; type: cell-based; details: read-out: Activity; procedure, shortened: as §4
[23] = Cytotoxicity against mouse RAW264.7 cells assessed as cell viability at 10^-12 M after 24 hrs by MTT assay relative to control; type: cell-based; details: read-out: Activity; procedure, shortened: as §4
Mus musculus [24] = assay: Antiinflammatory activity in Balb/C mouse assessed as reduction in LPS-induced TNF-alpha production in plasma at 0.1 to 10 umol/kg, sc administered LPS 15 mins post compound treatment measured after 4 hrs by ELISA; type: functional, organism-based; procedure, shortened: as §2
Mus musculus [25] = assay: Acute toxicity in Balb/C mouse assessed as change in food intake at 100 umol/kg, sc measured over 72 hrs; type: organism-based; details: in vivo; procedure, shortened: as §3
[26] = Cytotoxicity against mouse RAW264.7 cells assessed as cell viability at 10^-9 M after 24 hrs by MTT assay relative to control; type: cell-based; details: read-out: Activity; procedure, shortened: as §4
Mus musculus [27] = assay: Antiinflammatory activity in Balb/C mouse assessed as reduction in LPS-induced IL6 production in brain at 0.1 to 10 umol/kg, sc administered LPS 15 mins post compound treatment measured after 4 hrs by ELISA; type: functional, organism-based
[28] = Cytotoxicity against mouse RAW264.7 cells assessed as cell viability at 10^-8 M after 24 hrs by MTT assay relative to control; type: cell-based; details: read-out: Activity; procedure, shortened: as §4
Mus musculus [29] = assay: Antiinflammatory activity in Balb/C mouse assessed as reduction in LPS-induced TNF-alpha production in spleen at 0.1 to 10 umol/kg, sc administered LPS 15 mins post compound treatment measured after 4 hrs by ELISA; type: functional, organism-based; procedure, shortened: as §2

Cl.NCCCN1CCc2ccccc21
Activity (RAW264.7 [1]): Active
Activity (RAW264.7 [2]): 16%
Activity (RAW264.7 [3]): Active
Activity (RAW264.7 [4]): Active
Activity (RAW264.7 [5]): inactive
Activity (RAW264.7 [6]): Active
Activity (RAW264.7 [7]): Active
Activity (RAW264.7 [8]): 16%
Activity (RAW264.7 [9]): Active
viability at 0.001 µM (RAW264.7 [10]): 91.9%
Activity (RAW264.7 [11]): Active
Activity (RAW264.7 [12]): Active

CC(C)NCCCN1CCc2ccccc21.Cl.Cl
Activity (Mus musculus [13]): Dose-dependent effect
Activity (Mus musculus [14]): Dose-dependent effect
viability at 1 pM (RAW264.7 [15]): 98.5%
Activity (Mus musculus [16]): Dose-dependent effect
Activity (Mus musculus [17]): Non-Toxic
Activity (RAW264.7 [1]): Dose-dependent effect
viability at 24 h, 0.0001 µM [18]: 99.2%
viability at 24 h, 1e-05 µM [19]: 102%
Activity (Mus musculus [20]): Non-Toxic
Activity (Mus musculus [21]): Non-Toxic
viability at 24 h, 0.1 µM [22]: 91.9%
Activity (RAW264.7 [2]): 16%
viability at 24 h, 1e-06 µM [23]: 93.3%
Activity (RAW264.7 [3]): Dose-dependent effect
Activity (Mus musculus [24]): Dose-dependent effect
Activity (Mus musculus [25]): Non-Toxic
viability at 24 h, 0.001 µM [26]: 92.1%
Activity (RAW264.7 [5]): 60%
Activity (RAW264.7 [6]): 50%
Activity (RAW264.7 [7]): 50%
Activity (RAW264.7 [8]): 16%
Activity (RAW264.7 [11]): 50%
Activity (Mus musculus [27]): Dose-dependent effect
viability at 24 h, 0.01 µM [28]: 90.9%
Activity (Mus musculus [29]): Dose-dependent effect
